From PubChem BioAssay
Sampled rows, rich in hits. Any-hit rate of the full collection: about 2.5%.
DNMT1 block: DNMT1 (human) enzyme inhibition; P26358; DNMT1 molecular beacon, Hinp1I cleavage, fluorescence; inhibition (reported as % activation of signal), % at 10 µM; hit rate 0.83% among 360,000; in the data active = inhibition above about 50%
UHRF1 binding: human UHRF1 methylated DNA binding inhibitors; Q96T88; UHRF1 binding to methylated oligo, TR-FRET; inhibition, % at 4.4 µM; hit rate 0.75% among 370,000; in the data active = inhibition above about 21%;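 note: UHRF1 SRA domain binding a hemimethylated CpG hairpin DNA probe; 0% = median of test compound wells and 100% = reference inhibitor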
SUMO1 PPI mod: SUMO1-SIM interaction modulation | P63165 | SUMO1 binding to a labelled peptide, TR-FRET, 1 h | inhibition, % at 20 µM | hit rate 0.33% among 360,000; in the data active = inhibition above about 37%
Pemphigus Ab inh: blocks pemphigus antibody binding to human desmoglein-3 | hit rate 0.48% among 310,000 | P32926 | DSG3-coupled beads, scFv-anti-DSG3-GFP binding, flow cytometry; stronger effect = lower value | AID 588358 | binding (percent of control), % at 10 µM;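 active = binding more than 3 SD below its plate's average and above zero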
HCV NS3 hel inh: inhibitors of Hepatitis C virus NS3 helicase | hit rate 0.56% among 290,000 | NS3 helicase DNA unwinding, Cy5 molecular beacon fluorescence | inhibition, % at 10.9 µM;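 active = inhibition above the mean of all tested compounds plus 3 SD, set per campaign, cut at about 35% in these data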;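 note: 0% = DMSO wells and 100% = thioflavine S control wells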
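System: Hepatitis C virus NS3 helicase domain fragment enzyme | Reagent: Annealed dual-labelled DNA beacon duplex, ATP-started | Compound dosing: 10.9 µM single point, 0.8% DMSO | Incubation: 1 h reaction at 25 °C, ATP-initiated | Technique: Cy5 fluorescence | Evaluation: Percent inhibition from t60/t0 fluorescence ratio | Benchmarks: Low DMSO, high thioflavine S at 110 µM | Replication: Singlicate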
MBD2 inh: inhibitors of human MBD2 binding to methylated oligonucleotide; hit rate 0.31% among 370,000; TR-FRET; AID 686964; Q9UBB5; inhibition, % at 4.4 µM; in the data active = inhibition above about 13%
An asterisk follows results filed as active; nt = no result shown.

SMILES | DNMT1 block | UHRF1 binding | SUMO1 PPI mod | Pemphigus Ab inh | HCV NS3 hel inh | MBD2 inh
CCSc1nnc(CNc2ccc(C)cc2)n1C | 1 | 24* | -2 | 96 | -5 | 11
CCOC(=O)c1c(C)n(O)c2ccc(Cl)cc2c1=O | -2 | 25* | -2 | 98 | -2 | 7
CN(C)c1ccc(/C=C2/SC(=O)N(CCN=C3NS(=O)(=O)c4ccccc43)C2=O)cc1 | -26 | -1 | 41* | 99 | -2 | -3
COc1ccc(/C=N/OC/C(O)=C(\C#N)c2nc3ccccc3[nH]2)cc1 | 14 | -2 | 0 | 97 | 6 | 1
COc1ccc(CCN2C(=O)CSCC2(C)C(=O)Nc2ccc3c(c2)OCCO3)cc1OC (stereo not given) | nt | 15 | 1 | nt | nt | 2
O=C1CC(=O)N(Cc2ccco2)C(=S)N1 | 111* | nt | 69* | 113 | 22 | nt
COc1ccc(O)c(/C=N/NC(=O)c2ccc(OCc3cccc(Br)c3)cc2)c1 | 52* | -2 | 1 | 69 | 1 | 4
O=C(c1ccc(Br)o1)N1CCN(c2ccc3nnc(-c4ccc(F)cc4)n3n2)CC1 | -7 | -1 | 49* | 102 | 2 | -3
O=C(CCCC(=O)N(c1cccc(F)c1)C(C(=O)NC1CCCC1)c1ccc(O)cc1)Nc1ccccn1 (stereo not given) | -1 | 3 | 3 | 96 | 5 | 2
CCN(C[C@H]1N[C@@](C)(C(=O)OC)[C@H]2C(=O)N(C)C(=O)[C@@H]12)C(=O)c1ccc(C(C)(C)C)cc1 | 0 | 0 | -4 | 109 | nt | -6
CCN1CCN(S(=O)(=O)c2ccc(S(=O)(=O)N(CC)Cc3ccccc3)cc2)CC1 | -2 | 8 | 9 | 97 | -43 | 7
Cc1cc(-c2csc(NC(=O)c3ccc(=O)[nH]c3)n2)c(C)n1Cc1ccco1 | 74* | 9 | 78* | 82* | 20 | 10
CN(C(=O)CCc1nnc(CCCCc2ccccc2)o1)C1CCOCC1 | 1 | 17 | 1 | 99 | -1 | 6
CC(C)OCCCn1c(=NC(=O)c2ccncc2)c(C#N)cc2c(=O)n3ccccc3nc21 | 9 | 6 | -3 | 107 | -1 | -1
CCc1ccc(NC2CC(=O)N(CCc3ccc(OC)c(OC)c3)C2=O)cc1 (stereo not given) | 0 | 1 | 1 | 104 | 9 | -3
CCOC(=O)c1sc(Nc2nc3c(F)cccc3s2)cc1C | -9 | 4 | -3 | 78* | 0 | 3
COc1ccccc1/C=C1/SC(=O)N(CCC(=O)Nc2ccc(S(=O)(=O)Nc3nccs3)cc2)C1=O | -2 | -1 | 6 | 100 | -28 | -5
Cc1ccc(S(=O)(=O)NCCCNc2ccc([N+](=O)[O-])cc2)cc1 | 0 | 3 | -17 | 100 | -5 | 7
COc1ccc(OC)c(/C=N\NC(=O)CC(=O)NCCc2ccccc2)c1 | 2 | 2 | -3 | 98 | 4 | 0
Clc1cc2nc[nH]c2cc1Cl | 0 | -3 | -5 | nt | -12 | -5
COc1ccc(-c2ccc3c(c2)S(=O)(=O)c2cccc(C(=O)NC4CCCCC4)c2C3=O)cc1OC | 0 | nt | 2 | 54* | nt | nt
O=C1c2ccc(-c3ccc(F)cc3OCc3ccccc3)cc2S(=O)(=O)c2cccc(C(=O)N3CCN(c4ncc(Br)cn4)CC3)c21 | 4 | -3 | -5 | 89* | nt | 3
Cc1ccc(Sc2ncccc2COC(=O)Nc2c(C)cccc2C)cc1 | 2 | -3 | 0 | 3.0* | -11 | 5
CCOc1ccc(C(=O)N2CCCC2)cc1OC | 2 | 0 | 0 | 96 | -1 | 5
CCc1cccc(Oc2nn[nH]n2)c1 | 4 | nt | 1 | 102 | 2 | nt
SMILES | DNMT1 block | UHRF1 binding | SUMO1 PPI mod | Pemphigus Ab inh | HCV NS3 hel inh | MBD2 inh
COCC1CCCCN1C(=O)c1cccc(OC2CCN(S(C)(=O)=O)CC2)c1 (stereo not given) | 6 | 31* | -2 | 101 | 3 | 3
CCCN(C)C[C@H]1Oc2cc(C#Cc3ccc(F)cc3)ccc2S(=O)(=O)N([C@H](C)CO)C[C@@H]1C | -11 | 22* | -1 | nt | nt | 14*
Cc1c(/C=N/Nc2ccc(C(=O)O)cc2)c2ccccc2n1C | 1 | -1 | -11 | 100 | 3 | 2
N#Cc1cc2c(nc1SCC(=O)Nc1sc3c(c1C#N)CCC3)CCC2 | 6 | 4 | -1 | 109 | 8 | -5
CCN(CC)C(=O)[C@H]1C[C@H](CC(=O)NCCc2ccccn2)C(=O)N2CCc3c([nH]c4cc(CCC(=O)N(C)C)ccc34)[C@]12C | 4 | 21* | -7 | 104 | nt | 7
CCc1cc(=O)oc2c3c(cc(OCC(=O)Nc4cccnc4)c12)OC(C)(C)CC3 | 0 | 2 | 6 | 102 | -20 | 1
CCN(CC)c1nc(N)c(C#N)c(CC#N)c1C#N | -2 | -2 | 5 | 114 | nt | 4
O=C(CCC(=O)OCC(=O)c1ccccc1)Nc1cccc2cccnc12 | 5 | 8 | -1 | 8.4* | 7 | 3
CS(=O)(=O)N(CC(=O)N1CCOCC1)c1cccc(F)c1 | 2 | 0 | -3 | 77* | 6 | 1
C[C@@H](CN1C(=O)C(=O)NC[C@@H]1Cc1ccc(O)cc1)NC(=O)Cc1ccccc1 | -4 | 1 | 42* | 104 | 8 | 4
O=C(N/N=C/c1cccc(Cl)c1)C1CCCC1 | 10 | -1 | -9 | nt | -2 | -1
CC1(C)Cc2nc3sc4c(=O)[nH]cnc4c3cc2CS1 | -1 | 0 | 14 | 80* | 1 | -3
Cc1ccc(-c2nc(=S)c3c(n2Cc2cccnc2)CC(C)(C)OC3)cc1 | 2 | 1 | 9 | 108 | -2 | 2
Cc1nnc(NC(=O)c2ccc(-c3ccc(Cl)cc3)o2)s1 | 1 | -2 | -7 | 22* | nt | -4
CCOc1ccc(Nc2ncnc3c2cnn3Cc2ccccc2)cc1 | -3 | -2 | 8 | 99 | -24 | -2
Cc1ccc(C(=O)N2CC(C)CC(C)C2)cc1S(=O)(=O)N1CCCCC1 (stereo not given) | 7 | 2 | -3 | 110 | nt | 3
O=C1C(SCCO)=C(SCCO)C(=O)c2ccccc21 | 81* | -9 | 35 | 92 | nt | -9
C#CCOCCOCCOCCNc1nc(N2CCN(C(=O)CCCCCCCCCCNC(=O)[C@@H](CCC(=O)O)n3cc(CCCCCN)nn3)CC2)nc(N2CCN(C(=O)CCCCCCCCCCNC(=O)[C@H]([C@@H](C)CC)n3cc(CCCCCN)nn3)CC2)n1 | -53 | nt | -180 | 121 | nt | nt
Cc1c([N+](=O)[O-])cc(C(=O)Nc2ccc(NC(=O)c3ccco3)cc2)cc1[N+](=O)[O-] | 7 | 3 | 3 | 96* | 0 | 4
CC(NCC(O)COCc1ccc(Cl)cc1)c1ccccc1 (stereo not given) | 3 | 1 | 65* | 87 | -23 | -2
NC(=O)c1ccccc1N/C=C/C(=O)c1ccc(Cl)cc1Cl | -6 | -1 | -18 | 104 | 8 | 3
CC(=O)c1nn(-c2ccc(Cl)cc2)cc1C(=O)c1ccc(C)cc1 | 10 | 26* | 3 | 103 | nt | 9
NNC(=O)C1CC1(c1ccccc1)c1ccccc1 (stereo not given) | 1 | 23* | 3 | nt | 24 | 5
C[C@H]1[C@H](NC(=O)C(=NOC(C)(C)C(=O)O)c2csc(N)n2)C(=O)N1S(=O)(=O)O | 0 | 25* | 1 | 113 | nt | 2
